From ChEMBL document CHEMBL1123812, “Pyrroloisoquinoline antidepressants. 2. In-depth exploration of structure-activity relationships” (J Med Chem, 1987)
pKi: −log10 of the molar value. The source made the active and inactive calls.

Columns and labels:
[1] = organism: Mus musculus; assay: Gross behavioral effects ascertained in mice; W indicates weak stimulant or depressant activity of little significance.; format: functional, organism-based
Outline: (§1)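 Male Swiss Webster mice, 18–24 g, three per dose, given ip doses of 1, 3, 10, 30, 100 and 300 mg/kg. Observed for gross behavior and held for 4 days. Scored as weak (W), stimulant (S), depressant (D) or convulsant (C).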

[2] = molecular target: Serotonin 2 (5-HT2) receptor (Rattus norvegicus) (UniProt P30994+P08909+P14842); assay: Binding affinity towards 5-hydroxytryptamine 2 receptor at 1.0 uM concentration; format: protein assay
Outline: (§2)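 Rat brain crude synaptic membranes in 20 mM NaHEPES pH 7.5. Ligands: α1 cortex […] 0.4 nM, nonspecific with (-)-NE 100 μM, 30 min at 25 °C. […] D2 striatum [3H]spiperone 0.05 nM with (+)-butaclamol 1 μM, 45 min at 37 °C. S1 cortex [3H]5-HT 1 nM plus glutathione and MgCl2, with 5-HT 10 μM, 20 min at 37 °C. […] Samples filtered on GF/B and counted.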

[3] = molecular target: Serotonin 1 (5-HT1) receptor (Rattus norvegicus) (UniProt P28564+P30940+P19327+P28565); assay: Binding affinity towards serotonin S1 receptor at 1.0 uM; format: protein assay; outline: as §2
[4] = organism: Mus musculus; assay: Antagonism of tetrabenazine (TBZ)-induced depression measured in mice by motor activity; format: functional; details: Mus musculus; read-out: ED50
Outline: (§3)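 Nonfasted male Swiss Webster mice, 18–24 g, ten per dose level and in saline controls. Test compound given ip 30 min before tetrabenazine 32 mg/kg ip; dose expressed as free base. Motor activity and ptosis scored. Control response ≤90% corrected by Abbott's formula.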

[5] = organism: Mus musculus; assay: Antagonism of tetrabenazine (TBZ)-induced depression in mice measured for ptosis; format: functional; details: Mus musculus; read-out: ED50; outline: as §3
[6] = molecular target: Norepinephrine transporter (Rattus norvegicus) (UniProt Q9WTR4); assay: Ability to inhibit the uptake of [3H]norepinephrine (NE) 0.1 uM concentration at rat brain synaptosomes; format: functional, subcellular
Outline: (§4)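 Male Wistar rat brain synaptosomes (P2 fraction): hypothalamus for NE, striatum for DA, cerebral cortex for 5-HT. Buffer is Tris- or HEPES-buffered salt medium with glucose, ascorbate and nialamide, pH 7.4 at 37 °C. Preincubated 10 min at 37 °C with compound. Uptake started with [3H]NE 100–300 nM, [3H]DA 50–300 nM or [3H]5-HT 100–200 nM, incubated 3 min (DA) or 6–10 min (NE, 5-HT). Blanks held on ice. Filtered, counted by scintillation.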

[7] = tested on: Mus musculus; assay: Ability to antagonise intraperitoneal dose; inactive (<10% antagonism) at 30 mgjkg is represented as I-30.; format: functional, organism-based; outline: as §3
[8] = molecular target: Serotonin 2 (5-HT2) receptor (Rattus norvegicus, UniProt P30994+P08909+P14842); assay: Binding affinity towards 5-hydroxytryptamine 2 receptor; format: protein assay
[9] = molecular target: Sodium-dependent dopamine transporter (Rattus norvegicus) (UniProt P23977); assay: Ability to inhibit the uptake of [3H]dopamine (DA) 0.1 uM concentration at rat brain synaptosomes; format: functional, subcellular; outline: as §4
[10] = molecular target: Sodium-dependent serotonin transporter (Rattus norvegicus) (UniProt P31652); assay: Ability to inhibit the uptake of [3H]- serotonin(5-HT) 0.1 uM concentration at rat brain synaptosomes; format: functional, subcellular; outline: as §4
[11] = molecular target: T1, Adrenergic receptor alpha-1 (Rattus norvegicus, UniProt P15823+P23944+P43140); assay: Binding affinity towards alpha-1 adrenergic receptor; format: protein assay
T1 sequence (P15823 whole entry): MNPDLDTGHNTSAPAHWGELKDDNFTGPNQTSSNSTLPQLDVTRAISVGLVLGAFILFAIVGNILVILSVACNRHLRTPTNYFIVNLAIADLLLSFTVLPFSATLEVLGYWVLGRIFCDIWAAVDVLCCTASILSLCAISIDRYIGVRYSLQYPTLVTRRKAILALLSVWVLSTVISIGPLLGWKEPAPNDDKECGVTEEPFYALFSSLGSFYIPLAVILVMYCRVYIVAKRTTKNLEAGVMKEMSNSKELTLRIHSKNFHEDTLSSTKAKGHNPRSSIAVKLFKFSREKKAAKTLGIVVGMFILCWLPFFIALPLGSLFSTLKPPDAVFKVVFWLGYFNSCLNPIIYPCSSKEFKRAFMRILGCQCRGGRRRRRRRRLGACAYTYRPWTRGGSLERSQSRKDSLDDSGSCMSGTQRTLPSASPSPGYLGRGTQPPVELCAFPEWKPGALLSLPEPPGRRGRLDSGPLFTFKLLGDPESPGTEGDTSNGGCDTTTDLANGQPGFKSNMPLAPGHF
T1 sequence (P23944 whole entry): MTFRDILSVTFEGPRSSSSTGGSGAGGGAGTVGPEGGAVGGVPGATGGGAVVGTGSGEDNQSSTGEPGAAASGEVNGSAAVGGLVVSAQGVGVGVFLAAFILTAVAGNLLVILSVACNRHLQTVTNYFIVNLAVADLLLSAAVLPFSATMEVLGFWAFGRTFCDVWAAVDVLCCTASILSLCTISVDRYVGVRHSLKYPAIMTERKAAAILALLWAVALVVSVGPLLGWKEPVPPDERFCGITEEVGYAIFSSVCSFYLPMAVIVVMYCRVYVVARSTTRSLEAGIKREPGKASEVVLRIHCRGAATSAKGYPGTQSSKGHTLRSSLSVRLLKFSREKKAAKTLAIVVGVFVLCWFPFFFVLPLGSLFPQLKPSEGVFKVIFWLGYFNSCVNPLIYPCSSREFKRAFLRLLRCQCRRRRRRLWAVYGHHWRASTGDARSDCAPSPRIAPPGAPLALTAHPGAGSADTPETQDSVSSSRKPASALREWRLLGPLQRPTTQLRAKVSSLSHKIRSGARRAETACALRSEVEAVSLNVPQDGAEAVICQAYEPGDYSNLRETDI
T1 sequence (P43140 whole entry): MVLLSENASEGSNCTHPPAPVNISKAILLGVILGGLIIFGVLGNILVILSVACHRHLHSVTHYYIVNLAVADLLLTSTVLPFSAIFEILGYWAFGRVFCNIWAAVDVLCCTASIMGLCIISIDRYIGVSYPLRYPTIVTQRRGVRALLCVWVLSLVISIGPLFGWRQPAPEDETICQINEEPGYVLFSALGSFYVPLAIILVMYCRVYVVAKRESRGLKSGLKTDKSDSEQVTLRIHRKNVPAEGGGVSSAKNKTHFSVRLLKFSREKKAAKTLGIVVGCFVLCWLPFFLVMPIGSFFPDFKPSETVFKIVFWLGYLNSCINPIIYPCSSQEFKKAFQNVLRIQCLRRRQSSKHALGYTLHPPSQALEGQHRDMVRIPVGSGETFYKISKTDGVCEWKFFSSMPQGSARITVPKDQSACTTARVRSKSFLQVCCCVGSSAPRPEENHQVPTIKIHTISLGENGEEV

[12] = molecular target: Norepinephrine transporter (Rattus norvegicus, UniProt Q9WTR4); assay: Inhibition of uptake of tritiated norepinephrine (NE) in rat synaptosomes; format: subcellular, Brain
[13] = molecular target: D(2) dopamine receptor (Rattus norvegicus) (UniProt P61169); assay: Binding affinity towards dopamine receptor D2 at 1.0 uM concentration; outline: as §2
[14] = molecular target: Sodium-dependent dopamine transporter (Rattus norvegicus, UniProt P23977); assay: Inhibition of the uptake of tritiated dopamine (DA) in rat synaptosomes; format: subcellular, Brain
[15] = tested on: Mus musculus; assay: Ability to antagonise intraperitoneal dose; inactive (<10% antagonism) at 30 mg/kg is represented as I-30.; format: functional, organism-based; design: dose 30 mg/kg; outline: as §3
[16] = molecular target: Serotonin 1 (5-HT1) receptor (Rattus norvegicus, UniProt P28564+P30940+P19327+P28565); assay: Binding affinity towards serotonin S1 receptor; format: protein assay; outline: as §2
[17] = organism: Mus musculus; assay: Gross behavioral effects ascertained in mice; S indicates significant stimulant properties.; format: functional, organism-based; outline: as §1
[18] = molecular target: Adrenergic receptor alpha-2 (Rattus norvegicus) (UniProt P22086+P19328+P22909); assay: Binding affinity towards alpha-2 adrenergic receptor at 1.0 uM concentration; format: protein assay
[19] = molecular target: Adrenergic receptor alpha-1 (Rattus norvegicus) (UniProt P15823+P23944+P43140); assay: Binding affinity towards alpha-1 adrenergic receptor at 1.0 uM concentration; format: protein assay; outline: as §2

Chain of Sodium-dependent dopamine transporter (Rattus norvegicus) (P23977 whole entry): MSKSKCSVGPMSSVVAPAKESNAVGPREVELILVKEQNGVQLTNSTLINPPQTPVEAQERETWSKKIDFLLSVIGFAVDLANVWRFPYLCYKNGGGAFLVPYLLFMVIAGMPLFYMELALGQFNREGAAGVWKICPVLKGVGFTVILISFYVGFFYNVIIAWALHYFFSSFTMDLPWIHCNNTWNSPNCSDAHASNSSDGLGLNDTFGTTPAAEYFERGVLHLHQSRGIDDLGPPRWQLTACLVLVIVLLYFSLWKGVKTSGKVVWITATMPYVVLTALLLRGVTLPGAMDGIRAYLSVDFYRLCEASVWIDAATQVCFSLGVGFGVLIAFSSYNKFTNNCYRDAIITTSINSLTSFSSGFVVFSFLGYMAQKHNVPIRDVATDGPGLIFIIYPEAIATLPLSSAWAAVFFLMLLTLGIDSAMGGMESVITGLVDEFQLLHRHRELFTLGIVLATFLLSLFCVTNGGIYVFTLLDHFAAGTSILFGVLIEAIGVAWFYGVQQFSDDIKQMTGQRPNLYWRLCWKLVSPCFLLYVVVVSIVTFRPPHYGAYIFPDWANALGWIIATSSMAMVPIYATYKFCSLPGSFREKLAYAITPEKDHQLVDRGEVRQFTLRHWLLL
Chain of Sodium-dependent dopamine transporter (P23977 whole entry): as above
Chain of Norepinephrine transporter (Q9WTR4 whole entry): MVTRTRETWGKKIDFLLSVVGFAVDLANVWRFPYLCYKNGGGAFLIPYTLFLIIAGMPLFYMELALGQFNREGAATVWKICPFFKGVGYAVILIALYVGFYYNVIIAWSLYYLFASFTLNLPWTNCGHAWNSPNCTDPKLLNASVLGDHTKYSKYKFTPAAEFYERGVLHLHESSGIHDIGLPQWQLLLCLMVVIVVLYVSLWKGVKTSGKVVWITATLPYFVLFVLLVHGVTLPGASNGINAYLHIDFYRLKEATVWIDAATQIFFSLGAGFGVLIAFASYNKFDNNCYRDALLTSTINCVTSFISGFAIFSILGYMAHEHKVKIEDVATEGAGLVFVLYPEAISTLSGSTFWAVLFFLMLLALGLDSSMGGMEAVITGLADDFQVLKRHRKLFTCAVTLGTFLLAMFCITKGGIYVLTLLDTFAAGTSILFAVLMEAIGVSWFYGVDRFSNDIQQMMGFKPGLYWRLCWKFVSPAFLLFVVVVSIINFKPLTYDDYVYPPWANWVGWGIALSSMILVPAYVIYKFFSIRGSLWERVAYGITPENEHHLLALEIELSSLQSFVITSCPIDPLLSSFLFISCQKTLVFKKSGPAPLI
Chain of Norepinephrine transporter (Rattus norvegicus) (Q9WTR4 as listed by the source): as the sequence (Q9WTR4 whole entry) above
Chain of Sodium-dependent serotonin transporter (Rattus norvegicus) (P31652 whole entry): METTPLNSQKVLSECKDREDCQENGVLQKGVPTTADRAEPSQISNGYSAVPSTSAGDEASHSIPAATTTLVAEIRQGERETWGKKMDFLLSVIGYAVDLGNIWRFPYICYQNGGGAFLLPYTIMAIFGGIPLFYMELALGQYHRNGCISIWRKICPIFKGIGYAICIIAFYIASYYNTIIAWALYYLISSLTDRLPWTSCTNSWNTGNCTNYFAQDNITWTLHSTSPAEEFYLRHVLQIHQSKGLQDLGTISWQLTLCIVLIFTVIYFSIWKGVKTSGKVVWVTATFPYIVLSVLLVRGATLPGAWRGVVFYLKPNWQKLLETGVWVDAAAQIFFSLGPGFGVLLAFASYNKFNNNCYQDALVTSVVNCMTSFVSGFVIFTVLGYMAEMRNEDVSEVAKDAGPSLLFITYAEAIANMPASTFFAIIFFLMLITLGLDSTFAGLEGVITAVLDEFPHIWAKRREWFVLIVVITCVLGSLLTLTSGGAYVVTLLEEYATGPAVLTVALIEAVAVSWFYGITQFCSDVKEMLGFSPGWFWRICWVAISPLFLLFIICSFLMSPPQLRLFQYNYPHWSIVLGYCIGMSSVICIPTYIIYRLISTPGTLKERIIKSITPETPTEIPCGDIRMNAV
Chain of D(2) dopamine receptor (Rattus norvegicus) (P61169 whole entry): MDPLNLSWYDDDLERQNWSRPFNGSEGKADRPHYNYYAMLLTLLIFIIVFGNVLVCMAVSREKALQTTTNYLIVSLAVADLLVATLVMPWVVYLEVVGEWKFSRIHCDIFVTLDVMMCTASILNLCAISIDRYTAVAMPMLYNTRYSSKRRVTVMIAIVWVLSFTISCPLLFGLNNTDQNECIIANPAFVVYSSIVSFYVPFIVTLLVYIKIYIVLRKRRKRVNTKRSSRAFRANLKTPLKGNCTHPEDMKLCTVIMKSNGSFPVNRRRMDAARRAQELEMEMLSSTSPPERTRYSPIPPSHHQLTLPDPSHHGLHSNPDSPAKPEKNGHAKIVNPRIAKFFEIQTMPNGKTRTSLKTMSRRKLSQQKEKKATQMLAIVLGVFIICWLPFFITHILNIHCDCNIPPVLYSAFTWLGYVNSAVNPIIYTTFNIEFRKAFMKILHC
Chain of Serotonin 2 (5-HT2) receptor (Rattus norvegicus) (P08909 whole entry, looked up): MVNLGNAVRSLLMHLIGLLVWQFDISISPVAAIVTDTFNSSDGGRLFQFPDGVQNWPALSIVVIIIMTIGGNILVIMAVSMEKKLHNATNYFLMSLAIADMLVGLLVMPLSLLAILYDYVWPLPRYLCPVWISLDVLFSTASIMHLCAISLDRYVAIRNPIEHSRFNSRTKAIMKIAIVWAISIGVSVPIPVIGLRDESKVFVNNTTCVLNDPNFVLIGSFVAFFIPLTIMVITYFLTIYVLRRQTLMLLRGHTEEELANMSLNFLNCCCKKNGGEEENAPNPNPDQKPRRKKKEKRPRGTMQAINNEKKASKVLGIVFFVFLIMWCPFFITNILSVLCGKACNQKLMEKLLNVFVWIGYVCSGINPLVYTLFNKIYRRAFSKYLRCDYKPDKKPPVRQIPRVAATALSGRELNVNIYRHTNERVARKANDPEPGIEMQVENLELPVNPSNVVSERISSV
Chain of Serotonin 2 (5-HT2) receptor (Rattus norvegicus) (P14842 whole entry, looked up): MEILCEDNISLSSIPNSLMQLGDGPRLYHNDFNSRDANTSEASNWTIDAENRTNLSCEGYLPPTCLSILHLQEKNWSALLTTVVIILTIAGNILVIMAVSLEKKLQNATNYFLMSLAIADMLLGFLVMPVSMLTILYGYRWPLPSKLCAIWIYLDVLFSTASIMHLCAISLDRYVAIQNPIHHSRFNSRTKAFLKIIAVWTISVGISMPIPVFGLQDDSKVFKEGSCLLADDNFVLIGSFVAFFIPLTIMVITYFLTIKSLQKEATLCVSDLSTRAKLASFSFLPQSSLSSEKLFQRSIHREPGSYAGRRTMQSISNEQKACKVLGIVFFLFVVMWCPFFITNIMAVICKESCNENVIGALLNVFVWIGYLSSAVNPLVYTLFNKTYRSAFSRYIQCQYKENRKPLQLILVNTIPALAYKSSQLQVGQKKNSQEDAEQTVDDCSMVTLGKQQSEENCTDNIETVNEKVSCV
Chain of Serotonin 2 (5-HT2) receptor (Rattus norvegicus) (P30994 whole entry, looked up): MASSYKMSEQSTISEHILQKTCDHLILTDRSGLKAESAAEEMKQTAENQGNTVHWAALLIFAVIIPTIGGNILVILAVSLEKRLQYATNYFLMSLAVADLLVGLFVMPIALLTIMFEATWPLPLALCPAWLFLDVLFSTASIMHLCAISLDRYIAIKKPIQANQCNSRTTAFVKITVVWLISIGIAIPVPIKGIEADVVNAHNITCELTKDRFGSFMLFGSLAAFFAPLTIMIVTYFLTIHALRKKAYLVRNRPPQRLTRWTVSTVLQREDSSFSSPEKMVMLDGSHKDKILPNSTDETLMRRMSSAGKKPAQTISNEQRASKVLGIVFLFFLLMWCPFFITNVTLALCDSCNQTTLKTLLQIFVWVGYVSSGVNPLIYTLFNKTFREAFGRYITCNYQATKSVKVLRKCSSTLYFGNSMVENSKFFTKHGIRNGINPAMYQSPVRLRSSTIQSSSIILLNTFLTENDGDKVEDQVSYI

| SMILES | inhibition [3] [%] | inhibition [6] [%] | Ki [8] [nM] | inhibition [9] [%] | inhibition [10] [%] | inhibition [13] [%] | pKi [14] | behavior [1] | ED50 [4] [mg/kg] | ED50 [5] [mg/kg] | other results |
| --- | --- | --- | --- | --- | --- | --- | --- | --- | --- | --- | --- |
| FC(F)(F)c1cccc([C@@H]2CN3CCC[C@H]3c3ccccc32)c1 |  | 23 | 29 | 8 | 9 |  |  | Partial stimulant |  |  | ED50 [7]: inactive; Ki [11]: 86 nM |
| c1ccc([C@@H]2CN3CCC[C@@H]3c3ccccc32)cc1 |  | 4 |  | 6 | 16 |  |  | Partial stimulant |  |  | ED50 [7]: inactive; ED50 [15]: inactive |
| Br.Clc1ccccc1[C@@H]1CN2CCC[C@@H]2c2ccccc21 (stereo in doubt; (+)-24b) |  |  |  |  |  |  | 7.76 |  |  |  | Ki [16]: 9200 nM; Ki [11]: 150 nM |
| c1ccc([C@@H]2CN3CCC[C@@H]3c3ccccc32)cc1 (stereo in doubt; (+)-7b) |  |  |  |  |  | 40 |  |  |  |  | behavior [17]: Stimulant; inhibition [18]: 64% |
| Br.Clc1cccc([C@@H]2CN3CCC[C@@H]3c3ccccc32)c1 |  |  | 49 |  |  |  | 8.60 |  | ~0.1 | < 1 | behavior [17]: Stimulant; pKi [12]: 9.35 |
| c1ccc(C[C@H]2CN3CCC[C@H]3c3ccccc32)cc1 |  | 69 |  | 19 | 32 |  |  |  |  |  | ED50 [7]: inactive; ED50 [15]: inactive |
| Clc1ccc([C@@H]2CN3CCC[C@@H]3c3cc(Cl)ccc32)cc1 | 11 |  |  |  |  | 55 | 8.49 | Partial stimulant | 37.4 | ~4 | pKi [12]: 8.49; inhibition [19]: 20%; inhibition [18]: 10% |
| CN1CCc2cc(Cl)c(O)cc2[C@@H](c2ccccc2)C1 [SCH-23390] | 75 |  | 13 |  |  | 53 |  |  |  |  | inhibition [19]: 65% |

The next lines start with results.

| inhibition [3] [%] | inhibition [6] [%] | Ki [8] [nM] | inhibition [9] [%] | inhibition [10] [%] | inhibition [13] [%] | pKi [14] | SMILES | behavior [1] | ED50 [4] [mg/kg] | ED50 [5] [mg/kg] | other results |
| --- | --- | --- | --- | --- | --- | --- | --- | --- | --- | --- | --- |
| 45 |  |  |  |  |  |  | COc1ccccc1[C@@H]1CN2CCC[C@@H]2c2ccccc21 | Partial stimulant | ~0.6 | ~0.3 | inhibition [2]: 74% |
| 31 |  |  |  |  | 17 | ~5.70 | Br.COc1cc([C@@H]2CN3CCC[C@@H]3c3ccccc32)cc(OC)c1OC | Partial stimulant | > 60 | 2.5 | pKi [12]: 6.79; inhibition [2]: 2%; Ki [11]: 29 nM |
| 36 | 89 | 29 | 77 | 17 | 16 |  | Br.Nc1ccc([C@@H]2CN3CCC[C@H]3c3ccccc32)cc1 |  | 1 | 0.2 | inhibition [19]: 69% |
